According to ChEMBL document CHEMBL4368913, “Design, Synthesis, and Biological Evaluation of 6-Substituted Thieno[3,2- d]pyrimidine Analogues as Dual Epidermal Growth Factor Receptor Kinase and Microtubule Inhibitors” (J Med Chem, 2019):

How the values were obtained:
RS4-11 = assay: Antiproliferative activity against human RS4:11 cells after 72 hrs by MTT assay; format: functional, cell-based; details: RS4-11, 72 h
Procedure, shortened: (§1)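 Cells in medium with 10% FBS, seeded at 8×10^3 per well, 18 h at 37 °C, 5% CO2, then graded compound concentrations (DMSO ≤0.25%) for 72 h. Viability by MTT. […] Mean ± SE of dose-response curves from at least three independent experiments.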

HeLa = assay: Antiproliferative activity against human HeLa cells after 72 hrs by MTT assay; format: functional, cell-based
HT-29 = assay: Antiproliferative activity against human HT-29 cells after 72 hrs by MTT assay; format: functional, cell-based; details: HT-29, 72 h
A549 = assay: Antiproliferative activity against human A549 cells after 72 hrs by MTT assay; format: functional, cell-based; details: A549, 72 h
Jurkat = assay: Antiproliferative activity against human Jurkat cells after 72 hrs by MTT assay; format: functional, cell-based; procedure, shortened: as §1
B16 = assay: Antitumor activity against mouse B16 cells allografted in C57BL/6 mouse assessed as reduction in tumor burden at 30 mg/kg, ip dosing starting on day 9 post tumor injection administered […] on day 9,11, 13 and 15 relative to control; format: functional; parameters: scale not given: the % may be the effect or the level left
Procedure, shortened: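 Male C57BL/6 mice, six weeks old, given 2.5×10^5 BL6-B16 murine melanoma cells subcutaneously in the dorsolateral flank in PBS. Once tumours were palpable, compound in 50 µL DMSO was given intraperitoneally every other day from day 9 (days 9, 11, 13, 15); controls received vehicle. Tumour volume compared with control; 5 animals per group; mean ± SEM.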

[1] = biological target: Epidermal growth factor receptor (Homo sapiens, UniProt P00533); assay: Inhibition of wild type EGFR (unknown origin) by bioluminescent ADP-glo kinase assay
Tubulin = Tubulin (Bos taurus, UniProt Q6B856+Q862L2+Q862F3); assay: Inhibition of bovine brain tubulin polymerization after 20 mins
Procedure, shortened: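 Bovine brain tubulin (10 μM) preincubated with varying compound concentrations in 0.8 M monosodium glutamate, pH 6.6, at 30 °C, then chilled to 0 °C. 0.4 mM GTP added, mixtures warmed to 30 °C, assembly followed by turbidity at 350 nm.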

Tubulin (Bos taurus) = Tubulin (Bos taurus) (UniProt Q6B856+Q862L2+Q862F3); assay: Inhibition of [3H]-colchicine binding to bovine brain tubulin at 1 to 5 uM after 20 mins relative to control
Procedure, shortened: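 Colchicine-binding inhibition in mixtures of 1 μM tubulin, 5 μM [3H]colchicine and test compound at 1 or 5 μM.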

[2] = biological target: Vascular endothelial growth factor receptor 2 (Homo sapiens, UniProt P35968); assay: Inhibition of wild type VEGFR2 (unknown origin) by bioluminescent ADP-glo kinase assay
Vascular endothelial growth factor receptor 2, sequence (P35968 whole entry): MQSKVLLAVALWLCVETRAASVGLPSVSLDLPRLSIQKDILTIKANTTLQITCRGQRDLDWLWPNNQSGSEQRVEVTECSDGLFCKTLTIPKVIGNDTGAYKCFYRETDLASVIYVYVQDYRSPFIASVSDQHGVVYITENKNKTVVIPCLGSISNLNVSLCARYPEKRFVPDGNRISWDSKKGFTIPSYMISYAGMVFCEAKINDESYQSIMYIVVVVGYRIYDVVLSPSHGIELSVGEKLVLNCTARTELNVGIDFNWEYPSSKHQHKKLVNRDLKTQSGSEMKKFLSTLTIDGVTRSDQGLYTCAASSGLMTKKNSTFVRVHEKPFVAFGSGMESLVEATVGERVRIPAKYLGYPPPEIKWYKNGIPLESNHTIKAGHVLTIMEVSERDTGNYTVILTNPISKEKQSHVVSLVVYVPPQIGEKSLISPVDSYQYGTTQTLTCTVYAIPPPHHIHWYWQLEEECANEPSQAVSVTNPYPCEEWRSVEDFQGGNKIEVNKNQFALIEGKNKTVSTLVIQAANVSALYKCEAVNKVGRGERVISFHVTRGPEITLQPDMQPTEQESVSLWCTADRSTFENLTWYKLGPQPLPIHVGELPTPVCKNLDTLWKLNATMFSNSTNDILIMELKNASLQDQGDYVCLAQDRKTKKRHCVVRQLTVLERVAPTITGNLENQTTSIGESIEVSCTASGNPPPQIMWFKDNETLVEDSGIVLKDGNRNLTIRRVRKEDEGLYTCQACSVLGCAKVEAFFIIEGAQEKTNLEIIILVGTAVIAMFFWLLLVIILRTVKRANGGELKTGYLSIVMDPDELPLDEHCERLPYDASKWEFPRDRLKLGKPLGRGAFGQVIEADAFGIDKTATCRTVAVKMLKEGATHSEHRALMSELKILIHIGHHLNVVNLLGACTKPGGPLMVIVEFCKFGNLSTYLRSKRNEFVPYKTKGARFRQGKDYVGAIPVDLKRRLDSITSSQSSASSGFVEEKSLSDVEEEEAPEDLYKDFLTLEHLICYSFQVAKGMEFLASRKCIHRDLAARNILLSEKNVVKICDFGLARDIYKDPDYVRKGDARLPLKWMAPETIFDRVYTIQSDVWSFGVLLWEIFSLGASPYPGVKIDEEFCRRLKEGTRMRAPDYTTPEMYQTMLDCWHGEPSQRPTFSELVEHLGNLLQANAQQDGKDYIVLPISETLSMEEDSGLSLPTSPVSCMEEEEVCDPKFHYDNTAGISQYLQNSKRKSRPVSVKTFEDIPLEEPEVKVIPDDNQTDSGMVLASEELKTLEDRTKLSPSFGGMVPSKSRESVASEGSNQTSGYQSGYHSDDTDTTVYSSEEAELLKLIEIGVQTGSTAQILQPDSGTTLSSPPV

Epidermal growth factor receptor, sequence (P00533 whole entry): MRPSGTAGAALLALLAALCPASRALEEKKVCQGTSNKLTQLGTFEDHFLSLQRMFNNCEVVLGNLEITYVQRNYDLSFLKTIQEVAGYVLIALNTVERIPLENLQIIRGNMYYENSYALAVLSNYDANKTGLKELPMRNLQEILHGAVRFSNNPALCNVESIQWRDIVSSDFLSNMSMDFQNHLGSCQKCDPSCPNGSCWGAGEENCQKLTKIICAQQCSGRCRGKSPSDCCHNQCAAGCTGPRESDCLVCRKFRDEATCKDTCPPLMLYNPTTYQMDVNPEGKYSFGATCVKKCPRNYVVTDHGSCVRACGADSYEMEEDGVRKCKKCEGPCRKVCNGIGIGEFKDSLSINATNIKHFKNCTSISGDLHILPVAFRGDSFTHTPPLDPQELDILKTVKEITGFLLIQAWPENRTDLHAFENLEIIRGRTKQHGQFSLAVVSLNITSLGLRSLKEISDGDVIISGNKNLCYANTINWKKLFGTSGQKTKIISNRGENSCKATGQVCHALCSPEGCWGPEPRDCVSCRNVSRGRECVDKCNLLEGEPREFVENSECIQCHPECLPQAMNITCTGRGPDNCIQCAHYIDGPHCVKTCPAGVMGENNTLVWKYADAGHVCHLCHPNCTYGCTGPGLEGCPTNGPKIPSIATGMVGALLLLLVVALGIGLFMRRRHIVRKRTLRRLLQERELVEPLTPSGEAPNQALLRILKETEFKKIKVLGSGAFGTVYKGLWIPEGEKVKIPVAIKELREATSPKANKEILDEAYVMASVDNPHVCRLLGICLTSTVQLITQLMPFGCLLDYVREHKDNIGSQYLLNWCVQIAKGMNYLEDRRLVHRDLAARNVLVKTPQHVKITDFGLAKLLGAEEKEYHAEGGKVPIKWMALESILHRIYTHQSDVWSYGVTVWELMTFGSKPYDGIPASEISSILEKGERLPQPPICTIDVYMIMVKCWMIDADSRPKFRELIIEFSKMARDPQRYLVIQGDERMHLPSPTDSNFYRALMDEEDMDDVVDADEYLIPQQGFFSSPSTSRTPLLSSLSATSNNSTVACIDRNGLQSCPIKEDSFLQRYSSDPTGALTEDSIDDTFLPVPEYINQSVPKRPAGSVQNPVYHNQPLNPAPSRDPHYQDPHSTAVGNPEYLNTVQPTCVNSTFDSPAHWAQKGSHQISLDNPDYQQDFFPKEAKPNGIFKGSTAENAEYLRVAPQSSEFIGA

Row | IC50 (RS4-11) | IC50 (HeLa) | IC50 (HT-29) | IC50 (A549) | IC50 (Jurkat) | IC50 [1] | IC50 (Tubulin) | inhibition (Tubulin (Bos taurus)) | IC50 [2] | Structure (SMILES) | Activity (B16)
1 | 1300 nM | 4900 nM | 6300 nM | 1100 nM | 2000 nM |  |  |  |  | COc1cc(Nc2ncnc3cc(-c4ccc([N+](=O)[O-])cc4)sc23)cc(OC)c1OC | 
2 | 5 nM | 90 nM | 87 nM | 600 nM | 3 nM | 273 nM | 3.3 µM | 36% |  | COc1cc(Nc2ncnc3cc(-c4ccc(Cl)cc4)sc23)cc(OC)c1OC | 
3 | 4 nM | 170 nM | 60 nM | 430 nM | 5 nM | 52 nM | 2.8 µM | 31% | > 1000 nM | COc1ccc(-c2cc3ncnc(Nc4cc(OC)c(OC)c(OC)c4)c3s2)cc1 | 
4 | 190 nM | 220 nM | 150 nM | 530 nM | 30 nM | 326 nM | 2.5 µM | 35% |  | COc1cc(Nc2ncnc3cc(-c4ccc(Br)cc4)sc23)cc(OC)c1OC | 

The remaining lines, values behind:

Row | Structure (SMILES) | IC50 (RS4-11) | IC50 (HeLa) | IC50 (HT-29) | IC50 (A549) | IC50 (Jurkat) | IC50 [1] | IC50 (Tubulin) | inhibition (Tubulin (Bos taurus)) | IC50 [2] | Activity (B16)
5 | COc1ccc(/C=C\c2cc(OC)c(OC)c(OC)c2)cc1OP(=O)([O-])[O-].[Na+].[Na+] [FOSBRETABULIN DISODIUM] |  |  |  |  |  |  |  |  |  | 34.9%
6 | COc1ccc(/C=C\c2cc(OC)c(OC)c(OC)c2)cc1O [COMBRETASTATIN A4] | 1 nM |  |  |  |  |  |  |  |  | 
7 | COc1cccc(-c2cc3ncnc(Nc4cc(OC)c(OC)c(OC)c4)c3s2)c1 | 5400 nM | 3200 nM | 3300 nM | 8800 nM | 3000 nM |  |  |  |  | 
